Measurements taken from ChEMBL document CHEMBL3745670, “Synthesis and biological evaluation of novel lipoamino acid derivatives” (Bioorg Med Chem Lett, 2016).
Converted amounts (≈) assume the structure as drawn.

What was measured:
[1] = tested on: Staphylococcus aureus; assay: Bactericidal activity against Staphylococcus aureus MTCC 96 after 24 hrs; type: functional; conditions: MTCC 96, 24 h
Method in brief: (§1)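 Minimum bactericidal concentration was determined on four Gram-positive strains, for the compounds active in the preliminary antibacterial screen.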

[2] = tested on: Bacillus subtilis; assay: Bactericidal activity against Bacillus subtilis MTCC 121 after 24 hrs by well diffusion assay; type: functional; conditions: MTCC 121, 24 h; method in brief: as §1
[3] = tested on: Staphylococcus aureus; assay: Bactericidal activity against Staphylococcus aureus MLS-16 MTCC 2940 after 24 hrs; type: functional; conditions: MLS-16 MTCC 2940, 24 h; method in brief: as §1
[4] = tested on: Bacillus subtilis; assay: Antibiofilm activity against Bacillus subtilis MTCC 121 after 24 hrs by well diffusion assay by crystal violet staining based method; type: functional, organism-based; conditions: MTCC 121, 24 h
Method in brief: (§2)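 Biofilm inhibition was tested on the four Gram-positive strains, using crystal violet staining.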

[5] = tested on: Bacillus subtilis; assay: Antibacterial activity against Bacillus subtilis MTCC 121 after 24 hrs by well diffusion assay; type: functional; conditions: MTCC 121, 24 h
[6] = tested on: Raoultella planticola; assay: Antibacterial activity against Klebsiella planticola MTCC 530 after 24 hrs by well diffusion assay; type: functional; conditions: MTCC 530, 24 h
[7] = tested on: Escherichia coli; assay: Antibacterial activity against Escherichia coli MTCC 739 after 24 hrs by well diffusion assay; type: functional; conditions: MTCC 739, 24 h
[8] = tested on: Candida albicans; assay: Antifungal activity against Candida albicans MTCC 3017 after 24 hrs by well diffusion assay; type: functional; conditions: MTCC 3017, 24 h
Method in brief: (§3)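 Well diffusion screen against Candida and related fungal strains. Read-out is MIC in µg/mL, with miconazole as the reference drug.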

[9] = tested on: Micrococcus luteus; assay: Bactericidal activity against Micrococcus luteus MTCC 2470 after 24 hrs; type: functional; conditions: MTCC 2470, 24 h; method in brief: as §1
[10] = tested on: Micrococcus luteus; assay: Antibacterial activity against Micrococcus luteus MTCC 2470 after 24 hrs by well diffusion assay; type: functional; conditions: MTCC 2470, 24 h
[11] = tested on: Micrococcus luteus; assay: Antibiofilm activity against Micrococcus luteus MTCC 2470 after 24 hrs by crystal violet staining based method; type: functional, organism-based; conditions: MTCC 2470, 24 h; method in brief: as §2
[12] = tested on: Staphylococcus aureus; assay: Antibacterial activity against Staphylococcus aureus MTCC 96 after 24 hrs by well diffusion assay; type: functional; conditions: MTCC 96, 24 h
[13] = tested on: Staphylococcus aureus; assay: Antibacterial activity against Staphylococcus aureus MLS-16 MTCC 2940 after 24 hrs by well diffusion assay; type: functional; conditions: MLS-16 MTCC 2940, 24 h
[14] = tested on: Pseudomonas aeruginosa; assay: Antibacterial activity against Pseudomonas aeruginosa MTCC 2453 after 24 hrs by well diffusion assay; type: functional; conditions: MTCC 2453, 24 h
[15] = Cytotoxicity against human DU145 cells by MTT assay; type: functional, cell-based; conditions: DU-145
[16] = tested on: MDA-MB-231; assay: Cytotoxicity against human MDA-MB-231 cells by MTT assay; type: functional, cell-based
[17] = Cytotoxicity against human SKOV3 cells by MTT assay; type: functional, cell-based; conditions: SK-OV-3
[18] = tested on: Staphylococcus aureus; assay: Antibiofilm activity against Staphylococcus aureus MTCC 96 after 24 hrs by crystal violet staining based method; type: functional, organism-based; conditions: MTCC 96, 24 h; method in brief: as §2
[19] = tested on: HepG2; assay: Cytotoxicity against human HepG2 cells by MTT assay; type: functional, cell-based
[20] = tested on: Nakaseomyces glabratus; assay: Antifungal activity against Candida glabrata MTCC 3019 after 24 hrs by well diffusion assay; type: functional; conditions: MTCC 3019, 24 h; method in brief: as §3
[21] = tested on: Pichia kudriavzevii; assay: Antifungal activity against Pichia kudriavzevii MTCC 3020 after 24 hrs by well diffusion assay; type: functional; conditions: MTCC 3020, 24 h; method in brief: as §3
[22] = tested on: Candida parapsilosis; assay: Inhibition of ergosterol biosynthesis in Candida parapsilosis MTCC 1744 assessed as mean ergosterol content at 2 ug/ml after 20 hrs by spectrophotometric analysis (Rvb=1.62 +/- 0.08 ug/ml); type: functional
[23] = tested on: Candida albicans; assay: Antifungal activity against Candida albicans MTCC 3018 after 24 hrs by well diffusion assay; type: functional; conditions: MTCC 3018, 24 h; method in brief: as §3
[24] = tested on: [Candida] aaseri; assay: Antifungal activity against Candida aaseri MTCC 1962 after 24 hrs by well diffusion assay; type: functional; conditions: Yamadazyma aaseri, MTCC 1962, 24 h; method in brief: as §3
[25] = tested on: Candida albicans; assay: Antifungal activity against Candida albicans MTCC 4748 after 24 hrs by well diffusion assay; type: functional; conditions: MTCC 4748, 24 h; method in brief: as §3
[26] = tested on: Candida albicans; assay: Antifungal activity against Candida albicans MTCC 1637 after 24 hrs by well diffusion assay; type: functional; conditions: MTCC 1637, 24 h; method in brief: as §3
[27] = tested on: Candida parapsilosis; assay: Antifungal activity against Candida parapsilosis MTCC 1744 after 24 hrs by well diffusion assay; type: functional; conditions: Lodderomyces parapsilosis, MTCC 1744, 24 h; method in brief: as §3
[28] = tested on: Candida albicans; assay: Antifungal activity against Candida albicans MTCC 854 after 24 hrs by well diffusion assay; type: functional; conditions: MTCC 854, 24 h; method in brief: as §3
[29] = tested on: Candida albicans; assay: Antifungal activity against Candida albicans MTCC 7315 after 24 hrs by well diffusion assay; type: functional; conditions: MTCC 7315, 24 h; method in brief: as §3
[30] = tested on: Candida albicans; assay: Antifungal activity against Candida albicans MTCC 183 after 24 hrs by well diffusion assay; type: functional; conditions: MTCC 183, 24 h; method in brief: as §3
[31] = tested on: Candida parapsilosis; assay: Inhibition of ergosterol biosynthesis in Candida parapsilosis MTCC 1744 assessed as mean ergosterol content at 4 ug/ml after 20 hrs by spectrophotometric analysis (Rvb=1.62 +/- 0.08 ug/ml); type: functional
[32] = tested on: Pichia sporocuriosa; assay: Antifungal activity against Issatchenkia hanoiensis MTCC 4755 after 24 hrs by well diffusion assay; type: functional; conditions: MTCC 4755, 24 h; method in brief: as §3
[33] = tested on: Candida albicans; assay: Antifungal activity against Candida albicans MTCC 227 after 24 hrs by well diffusion assay; type: functional; conditions: MTCC 227, 24 h; method in brief: as §3
[34] = tested on: Candida albicans; assay: Antifungal activity against Candida albicans MTCC 3958 after 24 hrs by well diffusion assay; type: functional; conditions: MTCC 3958, 24 h; method in brief: as §3
[35] = tested on: Candida parapsilosis; assay: Inhibition of ergosterol biosynthesis in Candida parapsilosis MTCC 1744 assessed as mean ergosterol content at 16 ug/ml after 20 hrs by spectrophotometric analysis (Rvb=1.62 +/- 0.08 ug/ml); type: functional
[36] = tested on: Candida parapsilosis; assay: Inhibition of ergosterol biosynthesis in Candida parapsilosis MTCC 1744 assessed as mean ergosterol content at 8 ug/ml after 20 hrs by spectrophotometric analysis (Rvb=1.62 +/- 0.08 ug/ml); type: functional

O=C(O)c1cn(C2CC2)c2cc(N3CCNCC3)c(F)cc2c1=O [CIPROFLOXACIN]
MBC [1]: 1.9 mg/L (≈ 5.73 µM) | MBC [2]: 1.9 mg/L (≈ 5.73 µM) | MBC [3]: 1.9 mg/L (≈ 5.73 µM) | IC50 [4]: 0.5 µM | MIC [5]: 0.9 mg/L (≈ 2.72 µM) | MIC [6]: 0.9 mg/L (≈ 2.72 µM) | MIC [7]: 0.9 mg/L (≈ 2.72 µM) | MIC [8]: > 125 mg/L | MBC [9]: 0.9 mg/L (≈ 2.72 µM) | MIC [10]: 0.9 mg/L (≈ 2.72 µM) | IC50 [11]: 0.5 µM | MIC [12]: 0.9 mg/L (≈ 2.72 µM) | MIC [13]: 0.9 mg/L (≈ 2.72 µM) | MIC [14]: 0.9 mg/L (≈ 2.72 µM)

CCCCCCCCC(CCCCCCCCC(=O)OC)SCC(=O)N[C@H](C(=O)OC)[C@@H](C)CC (stereo partly drawn)
MBC [1]: 31.2 mg/L (≈ 60.5 µM) | IC50 [15]: 19 µM | MIC [5]: > 125 mg/L | MIC [6]: > 125 mg/L | IC50 [16]: 22.4 µM | IC50 [17]: 16.4 µM | MIC [7]: > 125 mg/L | MIC [8]: > 125 mg/L | MBC [9]: 31.2 mg/L (≈ 60.5 µM) | IC50 [18]: 21.5 µM | IC50 [19]: 15.3 µM | MIC [10]: 31.2 mg/L (≈ 60.5 µM) | IC50 [11]: 16.8 µM | MIC [12]: 31.2 mg/L (≈ 60.5 µM) | MIC [13]: > 125 mg/L | MIC [14]: > 125 mg/L

CCCCCCCCC(CCCCCCCCC(=O)OC)SCC(=O)N[C@H](C(=O)OC)c1c[nH]cn1 (stereo partly drawn)
MBC [2]: 3.9 mg/L (≈ 7.42 µM) | IC50 [4]: 1.9 µM | MIC [5]: 3.9 mg/L (≈ 7.42 µM) | MIC [6]: > 125 mg/L | MIC [7]: > 125 mg/L | MIC [8]: > 125 mg/L | MBC [9]: 7.8 mg/L (≈ 14.8 µM) | MIC [10]: 3.9 mg/L (≈ 7.42 µM) | IC50 [11]: 2.1 µM | MIC [12]: > 125 mg/L | MIC [13]: > 125 mg/L | MIC [14]: > 125 mg/L

Clc1ccc(COC(Cn2ccnc2)c2ccc(Cl)cc2Cl)c(Cl)c1 (stereo not drawn) [MICONAZOLE]
MFC [20]: 7.8 mg/L (≈ 18.7 µM) | MIC [20]: 7.8 mg/L (≈ 18.7 µM) | MFC [21]: 7.8 mg/L (≈ 18.7 µM) | MIC [21]: 7.8 mg/L (≈ 18.7 µM) | Activity [22]: 1.28 µg/mL | MIC [5]: > 125 mg/L | MFC [23]: 7.8 mg/L (≈ 18.7 µM) | MIC [23]: 7.8 mg/L (≈ 18.7 µM) | MFC [24]: 15.6 mg/L (≈ 37.5 µM) | MIC [24]: 7.8 mg/L (≈ 18.7 µM) | MIC [6]: > 125 mg/L | MFC [25]: 7.8 mg/L (≈ 18.7 µM) | MIC [25]: 7.8 mg/L (≈ 18.7 µM) | MFC [26]: 15.6 mg/L (≈ 37.5 µM) | MIC [26]: 7.8 mg/L (≈ 18.7 µM) | MFC [27]: 7.8 mg/L (≈ 18.7 µM) | MIC [27]: 7.8 mg/L (≈ 18.7 µM) | MFC [28]: 7.8 mg/L (≈ 18.7 µM) | MIC [28]: 7.8 mg/L (≈ 18.7 µM) | MFC [29]: 15.6 mg/L (≈ 37.5 µM) | MIC [29]: 7.8 mg/L (≈ 18.7 µM) | MFC [30]: 7.8 mg/L (≈ 18.7 µM) | MIC [30]: 7.8 mg/L (≈ 18.7 µM) | MIC [7]: > 125 mg/L | MIC [8]: 7.8 mg/L (≈ 18.7 µM) | Activity [31]: 0.54 µg/mL | MFC [32]: 7.8 mg/L (≈ 18.7 µM) | MIC [32]: 7.8 mg/L (≈ 18.7 µM) | MIC [10]: > 125 mg/L | MFC [33]: 15.6 mg/L (≈ 37.5 µM) | MIC [33]: 7.8 mg/L (≈ 18.7 µM) | MFC [34]: 7.8 mg/L (≈ 18.7 µM) | MIC [34]: 7.8 mg/L (≈ 18.7 µM) | MIC [12]: > 125 mg/L | MIC [13]: > 125 mg/L | Activity [35]: 0.09 µg/mL | MIC [14]: > 125 mg/L | Activity [36]: 0.24 µg/mL

CCCCCCCCC(CCCCCCCCC(=O)OC)SCC(=O)N[C@H](C(=O)OC)c1c[nH]c2ccccc12 (stereo partly drawn)
MIC [5]: > 125 mg/L | MIC [6]: > 125 mg/L | MIC [7]: > 125 mg/L | MIC [8]: > 125 mg/L | MIC [10]: > 125 mg/L | MIC [12]: > 125 mg/L | MIC [13]: > 125 mg/L | MIC [14]: > 125 mg/L
